This is an account of results in ChEMBL document CHEMBL4765368, “Structure guided design and synthesis of furyl thiazolidinedione derivatives as inhibitors of GLUT 1 and GLUT 4, and evaluation of their anti-leukemic potential” (Eur J Med Chem, 2020).

Each structure is given as a SMILES string. The source made the active and inactive calls. The rule behind the calls is not given here. Where only a bound is given, the exact number is not on record here.

The target of test [1] is T1, Solute carrier family 2, facilitated glucose transporter member 5 (Homo sapiens) (UniProt P22732).
T1 sequence (whole entry): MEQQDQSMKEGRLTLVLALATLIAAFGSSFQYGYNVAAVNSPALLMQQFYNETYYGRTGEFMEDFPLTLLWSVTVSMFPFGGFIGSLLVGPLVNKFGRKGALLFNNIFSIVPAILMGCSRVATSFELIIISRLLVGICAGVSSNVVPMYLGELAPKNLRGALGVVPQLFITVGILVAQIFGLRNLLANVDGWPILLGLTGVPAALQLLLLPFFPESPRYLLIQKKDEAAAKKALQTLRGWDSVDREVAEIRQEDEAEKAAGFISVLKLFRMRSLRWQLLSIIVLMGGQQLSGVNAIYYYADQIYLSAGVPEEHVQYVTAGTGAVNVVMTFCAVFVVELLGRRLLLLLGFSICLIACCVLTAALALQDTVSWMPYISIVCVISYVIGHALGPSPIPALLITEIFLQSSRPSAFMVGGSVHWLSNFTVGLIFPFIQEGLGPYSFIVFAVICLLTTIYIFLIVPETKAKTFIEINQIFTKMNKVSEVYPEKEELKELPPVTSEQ
As to the kind of experiment: Inhibition of transport activity of human GLUT5 expressed in hexose transporter deficient VW4000 yeast cells assessed as reduction in transporter-mediated [14C]-fructose uptake into cells at 100 uM measured after 10 mins by scintillation counting method. The format is cell-based. In a few lines:
(§1)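 The hxt0 yeast strain expressing one human GLUT was grown at 30 °C and resuspended in PBS pH 7.4 at OD600 ~10. Uptake was started with 14C-glucose at 5 mM final (GLUT1, GLUT4) or 14C-fructose at 10 mM final (GLUT5). It was quenched after 10 min with ice-cold 0.1 M KPi/0.1 M LiCl pH 5.5, filtered and counted by scintillation. Compound at 100 μM with 1% DMSO; DMSO control and phloretin 200 μM (GLUT1/4) or MSNBA 100 μM (GLUT5) as references. Triplicates.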

Test [2] addresses Histone deacetylase 4 (Homo sapiens) (UniProt P56524). Put plainly: Inhibition of recombinant human N-terminal GST-tagged HDAC4 (627 to end residues) expressed in baculovirus infected Sf9 insect cells assessed as residual activity at 50 uM using Boc-Lys(trifluoroacetyl)-AMC as substrate preincubated for 60 mins followed by substrate addition and measured after 60 mins by fluorescence assay relative to control. The conditions noted are these: time 120.0 min.

Test [3] concerns the target T2, Histone deacetylase 8 (Homo sapiens) (UniProt Q9BY41).
T2 sequence (whole entry): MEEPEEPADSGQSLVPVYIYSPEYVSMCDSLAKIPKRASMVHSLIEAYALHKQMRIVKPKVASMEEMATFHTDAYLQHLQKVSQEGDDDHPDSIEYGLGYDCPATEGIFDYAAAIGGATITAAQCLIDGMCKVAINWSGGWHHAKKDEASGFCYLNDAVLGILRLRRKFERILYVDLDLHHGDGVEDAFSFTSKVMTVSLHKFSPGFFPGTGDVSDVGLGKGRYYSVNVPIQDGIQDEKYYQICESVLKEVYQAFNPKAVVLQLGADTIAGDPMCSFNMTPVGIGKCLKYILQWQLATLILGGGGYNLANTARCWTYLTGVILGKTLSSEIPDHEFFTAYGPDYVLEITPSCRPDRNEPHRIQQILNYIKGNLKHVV
As to the kind of experiment: Inhibition of recombinant human His6/SUMO-tagged HDAC8 expressed in Escherichia coli (BL21) DE3 pLysS assessed as residual activity at 50 uM using Boc-Lys(trifluoroacetyl)-AMC as substrate preincubated for 60 mins followed by substrate addition and measured after 60 mins by fluorescence assay relative to control. The conditions noted are these: time 120.0 min. In a few lines: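 20 μM Boc-Lys(trifluoroacetyl)-AMC was then added for 60 min at 30 °C, the reaction stopped with 1.7 μM SATFMK and developed with 0.4 mg/ml trypsin, and AMC fluorescence read at Ex 350/Em 450 nm. Triplicates; percent relative activity.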

Another test deals with T3, Histone deacetylase 8 (Homo sapiens, UniProt Q9BY41).
T3 sequence (Q9BY41 whole entry): T2 sequence (whole entry)
As to the kind of experiment: Inhibition of recombinant human His6/SUMO-tagged HDAC8 expressed in Escherichia coli (BL21) DE3 pLysS using Boc-Lys(trifluoroacetyl)-AMC as substrate preincubated for 60 mins followed by substrate addition and measured after 60 mins by fluorescence assay.

For test [4], the target named is T4, Solute carrier family 2, facilitated glucose transporter member 1 (Homo sapiens) (UniProt P11166).
T4 sequence (whole entry): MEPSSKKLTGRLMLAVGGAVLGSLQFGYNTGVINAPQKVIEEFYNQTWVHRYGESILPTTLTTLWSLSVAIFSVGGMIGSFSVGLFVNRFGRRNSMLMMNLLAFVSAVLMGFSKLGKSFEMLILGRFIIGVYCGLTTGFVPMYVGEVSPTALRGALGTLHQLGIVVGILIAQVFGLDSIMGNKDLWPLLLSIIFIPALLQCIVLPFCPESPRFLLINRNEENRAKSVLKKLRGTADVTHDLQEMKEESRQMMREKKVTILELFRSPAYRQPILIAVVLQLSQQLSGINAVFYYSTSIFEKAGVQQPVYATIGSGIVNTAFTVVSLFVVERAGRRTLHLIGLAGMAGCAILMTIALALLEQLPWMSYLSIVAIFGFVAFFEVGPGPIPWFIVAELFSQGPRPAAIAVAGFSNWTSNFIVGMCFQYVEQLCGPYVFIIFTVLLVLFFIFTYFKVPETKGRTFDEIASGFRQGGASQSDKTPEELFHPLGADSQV
As to the kind of experiment: Inhibition of transport activity of human GLUT1 expressed in hexose transporter deficient VW4000fgy1 yeast cells assessed as reduction in transporter-mediated [14C]-hexose uptake into cells at 100 uM measured after 10 mins by scintillation counting method relative to control. The format is cell-based. In a few lines: as §1

The subject of the next test is KCL-22. Put plainly: Cytotoxicity against human KCL-22 cells assessed as reduction in cell viability measured after 48 hrs by Hoechst 33342/propidium iodide staining based imaging analysis. The format is functional. In a few lines: (§2)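 Cells were seeded at 10,000 per well (HS-27 at 3,000) in 10% FBS RPMI (leukemic lines) or DMEM (MDA-MB-231, HS-27). Compound in DMSO (1% v/v final) at 0.5–100 µM for 48 h. Hoechst 33342 and PI were added 2 h before automated imaging; dead cells were co-stained. Quadruplicates. CC50 was taken by linear interpolation between the two concentrations nearest 50% death.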

In test [5] the target is T5, Solute carrier family 2, facilitated glucose transporter member 4 (Homo sapiens, UniProt P14672).
T5 sequence (P14672 whole entry): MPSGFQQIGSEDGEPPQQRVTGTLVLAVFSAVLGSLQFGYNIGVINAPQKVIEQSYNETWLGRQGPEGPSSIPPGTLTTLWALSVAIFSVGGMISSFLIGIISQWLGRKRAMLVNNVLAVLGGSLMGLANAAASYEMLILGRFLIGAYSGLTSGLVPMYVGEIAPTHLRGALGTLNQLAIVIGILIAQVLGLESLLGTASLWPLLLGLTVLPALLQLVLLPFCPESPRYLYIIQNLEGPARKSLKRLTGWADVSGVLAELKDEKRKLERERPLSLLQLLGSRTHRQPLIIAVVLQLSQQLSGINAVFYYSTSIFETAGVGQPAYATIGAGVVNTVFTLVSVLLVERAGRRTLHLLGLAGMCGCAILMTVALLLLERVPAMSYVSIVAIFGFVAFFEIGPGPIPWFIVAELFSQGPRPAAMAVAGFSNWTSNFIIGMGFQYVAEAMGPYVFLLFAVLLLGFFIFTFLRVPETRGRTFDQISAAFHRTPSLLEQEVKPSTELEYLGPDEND
Put plainly: Inhibition of transport activity of human GLUT4 expressed in hexose transporter deficient W4000fgy1 erg4 yeast cells assessed as reduction in transporter-mediated [14C]-hexose uptake into cells measured after 10 mins by scintillation counting method. The format is cell-based. In a few lines:
(§3)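 GLUT1 (VW4000fgy1) or GLUT4 (VW4000fgy1erg4) hxt0 yeast were grown on maltose and then glucose and resuspended in PBS pH 7.4 at OD600 ~10. Compound was used at 0.1–100 μM, final 1% DMSO. Uptake of 5 mM 14C-glucose over 10 min was stopped with ice-cold quench buffer, filtered and counted by scintillation. IC50 was taken from dose-response curves of three independent measurements.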

Test [6] addresses T6, Solute carrier family 2, facilitated glucose transporter member 1 (Homo sapiens, UniProt P11166).
T6 sequence (P11166 whole entry): T4 sequence (whole entry)
As to the kind of experiment: Inhibition of transport activity of human GLUT1 expressed in hexose transporter deficient VW4000fgy1 yeast cells assessed as reduction in transporter-mediated [14C]-hexose uptake into cells measured after 10 mins by scintillation counting method. The format is cell-based. In a few lines:
as §3

The next test concerns K562. As to the kind of experiment: Cytotoxicity against human K562 cells assessed as reduction in cell viability measured after 48 hrs by Hoechst 33342/propidium iodide staining based imaging analysis. Type of test: functional. In a few lines: as §2
The target in test [7] is T7, Solute carrier family 2, facilitated glucose transporter member 4 (Homo sapiens) (UniProt P14672).
T7 sequence (whole entry): T5 sequence (P14672 whole entry)
As to the kind of experiment: Inhibition of transport activity of human GLUT4 expressed in hexose transporter deficient […] erg4 yeast cells assessed as reduction in transporter-mediated [14C]-hexose uptake into cells at 100 uM measured after 10 mins by scintillation counting method relative to control. The format is cell-based. Put shortly:
as §1

A further test relates to CCRF-CEM. As to the kind of experiment: Cytotoxicity against human CCRF-CEM cells assessed as reduction in cell viability measured after 48 hrs by Hoechst 33342/propidium iodide staining based imaging analysis. Type of test: functional. Put shortly:
as §2

Histone deacetylase 4 (Homo sapiens), sequence (P56524 whole entry): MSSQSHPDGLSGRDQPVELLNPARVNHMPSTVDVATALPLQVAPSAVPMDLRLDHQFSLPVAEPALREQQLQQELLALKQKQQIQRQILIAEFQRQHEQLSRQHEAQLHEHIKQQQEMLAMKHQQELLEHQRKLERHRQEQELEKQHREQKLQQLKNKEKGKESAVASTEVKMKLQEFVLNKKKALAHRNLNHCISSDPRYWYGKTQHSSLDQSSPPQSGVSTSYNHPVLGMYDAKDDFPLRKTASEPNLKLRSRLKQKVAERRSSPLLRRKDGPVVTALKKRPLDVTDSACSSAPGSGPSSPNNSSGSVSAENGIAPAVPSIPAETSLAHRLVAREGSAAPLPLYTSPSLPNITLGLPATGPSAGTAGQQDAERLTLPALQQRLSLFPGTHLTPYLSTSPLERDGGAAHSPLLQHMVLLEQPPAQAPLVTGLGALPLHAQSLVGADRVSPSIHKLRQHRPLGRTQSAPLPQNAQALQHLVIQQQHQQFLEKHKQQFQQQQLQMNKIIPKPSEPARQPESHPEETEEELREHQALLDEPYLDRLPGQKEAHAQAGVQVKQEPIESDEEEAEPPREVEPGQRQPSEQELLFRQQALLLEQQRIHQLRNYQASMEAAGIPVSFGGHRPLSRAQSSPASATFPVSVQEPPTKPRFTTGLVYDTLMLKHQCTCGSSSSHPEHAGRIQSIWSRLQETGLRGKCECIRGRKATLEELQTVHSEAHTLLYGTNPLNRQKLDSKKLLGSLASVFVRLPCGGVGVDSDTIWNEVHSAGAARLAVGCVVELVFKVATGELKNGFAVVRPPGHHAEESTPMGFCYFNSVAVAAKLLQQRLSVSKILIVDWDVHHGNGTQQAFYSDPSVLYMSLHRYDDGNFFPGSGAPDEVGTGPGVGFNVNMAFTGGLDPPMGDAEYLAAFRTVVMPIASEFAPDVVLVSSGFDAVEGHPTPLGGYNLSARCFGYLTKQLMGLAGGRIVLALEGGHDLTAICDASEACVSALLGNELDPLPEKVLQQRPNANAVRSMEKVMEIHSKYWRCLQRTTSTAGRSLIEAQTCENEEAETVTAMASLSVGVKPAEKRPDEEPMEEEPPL

As for `O=C(CN1C(=O)S/C(=C/c2ccco2)C1=O)Nc1ccc([N+](=O)[O-])cc1`, the inhibition (as a rule, how much of the control response was suppressed) in test [1] is “inactive”. The Activity in test [2] is over 50%; in test [3], 17%. The IC50 (usually the concentration that inhibits the measured activity by half) on Histone deacetylase 8 is 13 µM.

For the molecule `Cc1cccc2sc(NC(=O)CN3C(=O)S/C(=C/c4ccco4)C3=O)nc12`, the inhibition in test [4] and in test [7] was over 50% each time. Further, the CC50 (commonly the concentration that lowers cell viability or growth by half) in the test with KCL-22 stood at 97 µM; in the test on K562, 97.1 µM; in the test with CCRF-CEM, 96.8 µM. In addition, the IC50 in test [5] stood at 123 µM; in test [6], 72 µM. Besides, the inhibition result in test [1] was “inactive”. In addition, the Activity in test [2] and in [3] was over 50% each time.
